Arr AP2 block: inhibitors of human beta-arrestin and AP2 interaction; FITC-arrestin peptide / GST-AP2 beads, flow cytometry; AP2 beta2 appendage carries R879A mutation; inhibition, % at 10 µM; hit rate 0.31% among 340,000;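 active = inhibition above a set limit, near 3 SD of compounds lacking own fluorescence, cut at about 54% in these data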;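 note: plate controls were DMSO wells for no effect and 5 µM unlabelled arrestin peptide for full effect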
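System: GST-AP2 R879A glutathione beads | Also added: FITC-arrestin peptide, 50 nM | Times: 12 min plus 1 h, RT | Signal: Bead flow cytometry, FITC channel | Buffer or medium: PBS with 0.05% Tween 20 and 0.1% BSA | Read-out basis: Percent drop in bead-associated FITC signal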
MEKK2wt PB1 HTS: raises or lowers MEK5 binding to wildtype human MEKK2 PB1 domain | hit rate 1.1% among 290,000 | AID 1531 | bead flow cytometry, Alexa488-MEK5 binding to MEKK2 WT; actives lie on both sides | binding response (% of control), % at 10 µM | Q9Y2U5; in the data active = binding response below about 67% or above about 130%
MEKK2 mut-MEK5: signal of MEK5 binding to mutant human MEKK2 PB1 domain | percent response, % at 10 µM | bead flow cytometry, Alexa488-MEK5 binding to MEKK2 mutant | hit rate 0.35% among 290,000; in the data active = percent response above about 24%, passing the limit was not always enough
MEKK3 PB1 HTS: raises or lowers MEK5 binding to the human MEKK3 PB1 domain; hit rate 1.4% among 290,000; bead-based flow cytometry, Alexa488-MEK5 binding to MEKK3; actives lie on both sides; 0 = blocked by unlabeled MEK5, 100 = vehicle; Q99759; binding response (% of control), % at 10 µM; AID 1529;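 active = binding response more than 3 SD above or below the average of its plate-row segment, actives on both sides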;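 note: Alexa488 bead fluorescence after subtracting the streptavidin-only scavenger bead signal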
Target sequence (Q99759 whole entry, looked up, the tested form may be a part): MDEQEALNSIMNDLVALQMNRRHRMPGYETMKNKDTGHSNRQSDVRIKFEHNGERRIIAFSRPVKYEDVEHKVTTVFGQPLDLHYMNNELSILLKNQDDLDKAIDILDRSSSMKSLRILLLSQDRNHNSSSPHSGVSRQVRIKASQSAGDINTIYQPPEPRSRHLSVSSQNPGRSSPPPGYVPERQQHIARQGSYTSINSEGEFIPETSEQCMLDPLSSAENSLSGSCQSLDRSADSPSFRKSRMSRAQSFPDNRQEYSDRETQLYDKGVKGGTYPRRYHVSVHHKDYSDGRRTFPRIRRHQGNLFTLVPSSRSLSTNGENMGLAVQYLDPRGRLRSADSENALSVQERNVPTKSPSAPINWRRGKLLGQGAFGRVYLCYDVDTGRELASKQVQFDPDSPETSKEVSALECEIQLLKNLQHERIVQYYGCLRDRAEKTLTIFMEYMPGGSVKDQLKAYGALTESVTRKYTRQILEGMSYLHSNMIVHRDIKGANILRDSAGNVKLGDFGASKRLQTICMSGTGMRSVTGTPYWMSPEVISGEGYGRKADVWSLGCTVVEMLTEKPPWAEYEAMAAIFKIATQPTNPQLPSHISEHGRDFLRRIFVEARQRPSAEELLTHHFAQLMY
MEKK2wt confirm: raises or lowers MEK5 binding to wildtype human MEKK2, retest | shares compounds with MEKK3 PB1 HTS | bead flow cytometry, Alexa488-MEK5 binding to MEKK2 WT; actives lie on both sides | binding response (% of control), % at 10 µM | hit rate 2.4% among 5,900 | AID 1892; in the data active = binding response below about 16% or above about 210%; inactive = in between
MEKK2mut confirm: signal of MEK5 binding to mutant human MEKK2, retest. shares compounds with MEKK3 PB1 HTS. bead flow cytometry, Alexa488-MEK5 binding to MEKK2 mutant. percent response, % at 10 µM. hit rate 2% among 5,900. AID 1893; in the data active = percent response mostly above about 71%, no sharp cut-off; inactive = mostly below about 38%;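 note: higher means compound restores mutant binding toward wildtype level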
MEKK3-MEK5 inh: MEKK3-MEK5 PB1 inhibition, single concentration confirmation. AID 1894. shares compounds with MEKK3 PB1 HTS. bead flow cytometry, Alexa488-MEK5 binding to MEKK3; hits give low values. hit rate 1.8% among 5,900. binding response (% of control), % at 10 µM;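 active = binding response below 72% of control, or above a set upper limit, though filed actives all read lower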;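 note: 100% = DMSO only wells and 0% = binding blocked by excess unlabeled MEK5; lower values mean stronger disruption of MEK5 binding to MEKK3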
The depositor's hits bear a star; ! = a repeat was not active; [ ] = remark or other dose. Shown are actives, neighbours in structure and some others; about 2.3% of the full set was active somewhere.

Screening NS(=O)(=O)c1ccc(CCNCc2ccccc2OCc2ccc(Cl)cc2)cc1 returned Arr AP2 block -4.8, MEKK2wt PB1 HTS 145.0*, MEKK2 mut-MEK5 8.0, MEKK3 PB1 HTS 106.0, MEKK2wt confirm 129.0, MEKK2mut confirm 16.0 and MEKK3-MEK5 inh 108.0.
`COC(=O)CC(NS(=O)(=O)c1cccs1)c1ccccc1Cl` (stereo not given) gave Arr AP2 block -4.9, MEKK2wt PB1 HTS 100.0, MEKK2 mut-MEK5 -2.0 and MEKK3 PB1 HTS 103.0.
O=C(NCc1ccco1)NC12CC3CC(CC(C3)C1)C2 was read as Arr AP2 block 17.1, MEKK2wt PB1 HTS 91.0, MEKK2 mut-MEK5 -13.0, MEKK3 PB1 HTS 81.0*[inhibitor], MEKK2wt confirm 98.0, MEKK2mut confirm 0.0 and MEKK3-MEK5 inh 97.0.
COc1ccc(NC(=O)c2[nH]c(C)c(C(C)=O)c2C)cc1S(=O)(=O)N1CCOCC1 was read as Arr AP2 block -10.7, MEKK2wt PB1 HTS 105.0, MEKK2 mut-MEK5 0.0, MEKK3 PB1 HTS 129.0*, MEKK2wt confirm 102.0, MEKK2mut confirm -3.0 and MEKK3-MEK5 inh 103.0.
Nc1ncnc2c(C3OC(CO)C(O)C3O)c[nH]c12 (stereo not given) was read as Arr AP2 block 3.6.
For O=C(O)Cc1ccc(N=Nc2c(O)c(C(=O)O)cc3ccccc23)cc1 the results were Arr AP2 block 12.1, MEKK2wt PB1 HTS 91.0, MEKK2 mut-MEK5 4.0 and MEKK3 PB1 HTS 99.0.
For CCN(CC)CCOC(=O)c1ccc(NC(=O)CCCN2C(=O)S/C(=C/c3ccc(OC)cc3)C2=S)cc1 the results were Arr AP2 block -3.1, MEKK2wt PB1 HTS 192.0*, MEKK2 mut-MEK5 44.0*, MEKK3 PB1 HTS 106.0, MEKK2wt confirm 111.0, MEKK2mut confirm 2.0 and MEKK3-MEK5 inh 87.0.
Cc1cccc(-c2nc(NCCCN(C)C)c3ccccc3n2)c1 was read as Arr AP2 block 5.2, MEKK2wt PB1 HTS 135.0*, MEKK2 mut-MEK5 13.0, MEKK3 PB1 HTS 105.0, MEKK2wt confirm 112.0, MEKK2mut confirm 7.0 and MEKK3-MEK5 inh 102.0.
COC(=O)C1=NN(c2ccc(Cl)cc2)C2C(=O)N(c3ccccc3OC)C(=O)C12 (stereo not given) was read as Arr AP2 block -9.9, MEKK2wt PB1 HTS 101.0, MEKK2 mut-MEK5 -1.0, MEKK3 PB1 HTS 143.0*, MEKK2wt confirm 104.0, MEKK2mut confirm -2.0 and MEKK3-MEK5 inh 107.0.
`CC(C)S(=O)(=O)c1cnc(-c2cccnc2)nc1N` gave Arr AP2 block 7.2, MEKK2wt PB1 HTS 94.0, MEKK2 mut-MEK5 -13.0 and MEKK3 PB1 HTS 93.0.
Screening COC(=O)CC1C(=O)NCCN1C(=O)CSc1nnc(Nc2ccc(OC)cc2)s1 (stereo not given) returned Arr AP2 block -23.8, MEKK2wt PB1 HTS 109.0, MEKK2 mut-MEK5 4.0, MEKK3 PB1 HTS 122.0*, MEKK2wt confirm 98.0, MEKK2mut confirm -10.0 and MEKK3-MEK5 inh 99.0.
`CN(Cc1ccccc1)CC(O)COc1ccc(CNCCc2cccnc2)cc1` (stereo not given) gave Arr AP2 block -0.5, MEKK2wt PB1 HTS 187.0*, MEKK2 mut-MEK5 63.0*, MEKK3 PB1 HTS 107.0, MEKK2wt confirm 121.0, MEKK2mut confirm 9.0 and MEKK3-MEK5 inh 104.0.
Screening COc1cc(C(CCN2CCOCC2)c2c(OC)cc(OC)c3c2OC(=O)CC3c2ccc(N(C)C)cc2)cc(OC)c1OC (stereo not given) returned Arr AP2 block 4.0, MEKK2wt PB1 HTS 102.0, MEKK2 mut-MEK5 4.0 and MEKK3 PB1 HTS 99.0.
For CCOc1ccc(NC(=O)CN2C(=O)CSC2=O)cc1 the results were Arr AP2 block -4.7, MEKK2wt PB1 HTS 92.0, MEKK2 mut-MEK5 3.0 and MEKK3 PB1 HTS 108.0.
Screening Fc1ccc(-c2n[nH]c(=S)n2-c2ccc3c(c2)OCCO3)cc1 returned Arr AP2 block 0.0, MEKK2wt PB1 HTS 99.0, MEKK2 mut-MEK5 -11.0 and MEKK3 PB1 HTS 104.0.
Screening CC(C)c1ccc(C2N3CC4([N+](=O)[O-])CN2CC([N+](=O)[O-])(C3)C4(C)C)cc1 (stereo not given) returned Arr AP2 block 0.4, MEKK2wt PB1 HTS 95.0, MEKK2 mut-MEK5 -1.0, MEKK3 PB1 HTS 71.0*[inhibitor], MEKK2wt confirm 95.0, MEKK2mut confirm -8.0 and MEKK3-MEK5 inh 96.0.
`CC(C)(C)OC(=O)N[C@H](/C=C/c1ccccc1)C(=O)OC(C)(C)C` gave Arr AP2 block 0.1.
`CC(C)n1cc(CN2CCN(C)C(CCO)C2)c2ccccc21` (stereo not given) gave Arr AP2 block 0.2, MEKK2wt PB1 HTS 112.0, MEKK2 mut-MEK5 24.0*, MEKK3 PB1 HTS 110.0, MEKK2wt confirm 104.0, MEKK2mut confirm 3.0 and MEKK3-MEK5 inh 105.0.
Screening O=C(NCc1nc(-c2ccc(C(F)(F)F)cc2)no1)Nc1ccc(F)cc1F returned Arr AP2 block 32.7, MEKK2wt PB1 HTS 117.0, MEKK2 mut-MEK5 29.0, MEKK3 PB1 HTS 131.0*, MEKK2wt confirm 95.0, MEKK2mut confirm -9.0 and MEKK3-MEK5 inh 99.0.
Screening COc1c(C)cc(S(=O)(=O)NCc2ccco2)c(C)c1C returned Arr AP2 block 5.9, MEKK2wt PB1 HTS 102.0, MEKK2 mut-MEK5 0.0 and MEKK3 PB1 HTS 101.0.
For c1ccc(-n2nnc3c(N4CCOCC4)ncnc32)cc1 the results were Arr AP2 block 1.1, MEKK2wt PB1 HTS 79.0, MEKK2 mut-MEK5 -5.0, MEKK3 PB1 HTS 74.0*[inhibitor], MEKK2wt confirm 100.0, MEKK2mut confirm 3.0 and MEKK3-MEK5 inh 103.0.
Screening Cc1ccc2nc3c(c(N)c2c1)CCN3C returned Arr AP2 block -2.0, MEKK2wt PB1 HTS 113.0, MEKK2 mut-MEK5 11.0 and MEKK3 PB1 HTS 106.0.
Screening CC[C@@]1(c2ccccc2)C(=O)N(C(=O)OC)N1C(=O)OC returned Arr AP2 block 2.0, MEKK2wt PB1 HTS 83.0, MEKK2 mut-MEK5 -7.0 and MEKK3 PB1 HTS 101.0.
`O=C(NC1CCCCC1)c1ccc2snnc2c1` gave Arr AP2 block 5.5, MEKK2wt PB1 HTS 106.0, MEKK2 mut-MEK5 0.0 and MEKK3 PB1 HTS 102.0.
Screening COc1ccc(NS(=O)(=O)c2cc([N+](=O)[O-])ccc2N/N=C/c2c(C)[nH]c3ccccc23)cc1 returned Arr AP2 block -7.0.
Screening Cc1nc(/C(N)=N/OC(=O)Cc2ccccc2)no1 returned Arr AP2 block -14.6, MEKK2wt PB1 HTS 89.0, MEKK2 mut-MEK5 -9.0 and MEKK3 PB1 HTS 96.0.
`Cc1cc(Sc2nc(N(C)C)nc(N(C)C)n2)nc(Cl)n1` gave Arr AP2 block 0.8, MEKK2wt PB1 HTS 121.0, MEKK2 mut-MEK5 5.0, MEKK3 PB1 HTS 137.0*, MEKK2wt confirm 107.0, MEKK2mut confirm 1.0 and MEKK3-MEK5 inh 103.0.
For COc1ccc(CC(=O)N2CCCC(CNC(=O)c3ccccc3Cl)C2)cc1 (stereo not given) the results were Arr AP2 block 3.6, MEKK2wt PB1 HTS 54.0, MEKK2 mut-MEK5 -35.0, MEKK3 PB1 HTS 47.0*[inhibitor], MEKK2wt confirm 106.0, MEKK2mut confirm 9.0 and MEKK3-MEK5 inh 107.0.
